ChEMBL document CHEMBL2346629, “Discovery and characterization of novel allosteric FAK inhibitors” (Eur J Med Chem, 2013)

Target: Interleukin-1 receptor-associated kinase 1 (Homo sapiens) (UniProt P51617)
Assay: Inhibition of IRAK1 (unknown origin) using [gamma-33P]ATP assessed as residual activity at 3 uM
Procedure, shortened: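 Radiometric kinase profiling service covering 288 kinases (261 wild-type, 27 mutant). Inhibition was read as incorporation from [γ-³³P]ATP.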

Chain of Interleukin-1 receptor-associated kinase 1 (Homo sapiens) (P51617 whole entry, looked up): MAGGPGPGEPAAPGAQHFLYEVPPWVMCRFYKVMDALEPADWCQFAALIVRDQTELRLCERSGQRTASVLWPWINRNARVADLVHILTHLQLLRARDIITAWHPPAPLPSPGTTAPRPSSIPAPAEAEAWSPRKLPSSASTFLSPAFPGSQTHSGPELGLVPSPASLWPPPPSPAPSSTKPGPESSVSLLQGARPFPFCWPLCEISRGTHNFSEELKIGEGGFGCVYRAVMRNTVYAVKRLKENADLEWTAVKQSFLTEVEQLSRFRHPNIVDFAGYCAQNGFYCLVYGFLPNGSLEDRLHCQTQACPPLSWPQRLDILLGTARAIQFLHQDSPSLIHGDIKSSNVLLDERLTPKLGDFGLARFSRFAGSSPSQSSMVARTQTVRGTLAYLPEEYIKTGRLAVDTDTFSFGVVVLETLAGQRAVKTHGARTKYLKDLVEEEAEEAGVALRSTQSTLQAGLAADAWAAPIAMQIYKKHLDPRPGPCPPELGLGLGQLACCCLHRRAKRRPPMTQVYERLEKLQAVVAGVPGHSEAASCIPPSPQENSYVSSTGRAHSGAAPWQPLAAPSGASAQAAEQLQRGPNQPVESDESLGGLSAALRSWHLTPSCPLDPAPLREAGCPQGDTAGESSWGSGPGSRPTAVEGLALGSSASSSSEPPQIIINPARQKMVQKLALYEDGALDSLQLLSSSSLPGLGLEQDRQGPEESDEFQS

CCc1ccc(-c2ccc3c(c2)-c2[nH]ncc2S(=O)(=O)N3C)cc1
Activity: 102%
